TbMetRS inhib: Trypanosoma brucei MetRS inhibition. 360,000 tested, 0.4% active. AID 624268. inhibition, % at 11.9 µM. purified T. brucei MetRS, ATP depletion, Kinase-Glo luminescence;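 active means inhibition above a per-plate cutoff of the control wells' mean inhibition plus 3 SD, cut at about 5.5% in these data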;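 further: 0% = DMSO wells median and 100% = median of wells with control inhibitor compound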
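Material: parasite MetRS enzyme / Replication: singlicate, one well per compound / Signal: luminescence of leftover ATP / Schedule: 2 h aminoacylation at 25 °C after 15 min preincubation / Medium: HEPES-MgCl2-KCl buffer plus DTT, spermine, BSA, pyrophosphatase / Doses: 11.9 µM single point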
Dyrk1A ADPGlo: blocks rat Dyrk1A kinase activity. ADP-Glo luminescence, NFATc1 peptide. AID 504441. 310,000 tested, 0.43% active. inhibition, % at 12.5 µM. Q63470; in the data active means inhibition above about 50%;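 further: plate controls were vehicle with enzyme for no effect and no enzyme for full effect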
CAL PDZ FP-1: blocks peptide binding to the human CAL PDZ domain. inhibition, % at 24.9 µM. Q9HD26. 300,000 tested, 0.92% active. purified CAL PDZ, TMR-peptide fluorescence polarization, 1 h;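 active means mean inhibition of at least 30% with at least half of replicates also reaching 30%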;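 further: 0% = DMSO neutral control and 100% = excess unlabeled competitor peptide PRC23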
PvdQ acylase: P. aeruginosa PvdQ acylase inhibition. purified PvdQ acylase, fluorescence plate reader. inhibition, % at 10 µM. 340,000 tested, 0.063% active; in the data active means inhibition above about 30%, passing the limit was not always enough;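 further: 0% = vehicle neutral wells and 100% = reference inhibitor wells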
CDK5 p35 inh: inhibitors of human CDK5/p35 kinase; AID 488839; inhibition, % at 10 µM; Recombinant CDK5/p35, ADP-Glo luminescence, 60 min; 330,000 tested, 0.01% active;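 active means highest replicate inhibition of at least 50% and at least 75% of replicates reaching 50%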;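 further: plate controls were DMSO neutral control for no effect and GW8510 at 10 µM for full effect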
Target sequence (Q00535 whole entry, looked up): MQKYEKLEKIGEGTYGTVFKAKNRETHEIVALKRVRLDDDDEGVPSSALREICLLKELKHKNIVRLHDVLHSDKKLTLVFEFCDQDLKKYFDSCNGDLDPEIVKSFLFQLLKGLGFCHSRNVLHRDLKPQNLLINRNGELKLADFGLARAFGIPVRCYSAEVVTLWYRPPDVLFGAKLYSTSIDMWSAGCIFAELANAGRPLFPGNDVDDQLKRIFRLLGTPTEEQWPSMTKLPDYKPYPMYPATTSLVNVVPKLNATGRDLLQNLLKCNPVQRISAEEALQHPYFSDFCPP
Target sequence (Q15078 whole entry, looked up): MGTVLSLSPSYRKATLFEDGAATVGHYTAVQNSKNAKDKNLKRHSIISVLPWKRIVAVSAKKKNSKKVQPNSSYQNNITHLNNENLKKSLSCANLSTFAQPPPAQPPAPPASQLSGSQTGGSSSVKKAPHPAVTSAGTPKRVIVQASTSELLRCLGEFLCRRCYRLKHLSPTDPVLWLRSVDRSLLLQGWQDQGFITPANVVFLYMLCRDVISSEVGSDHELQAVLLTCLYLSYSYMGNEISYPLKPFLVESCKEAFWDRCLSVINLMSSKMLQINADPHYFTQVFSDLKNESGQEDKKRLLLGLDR
CAL PDZ FP-2: blocks peptide binding to human CAL PDZ domain; Q9HD26; purified CAL PDZ, TMR-peptide fluorescence polarization, 1 h; inhibition, % at 20 µM; 330,000 tested, 0.02% active; AID 504414;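 active means highest replicate inhibition of at least 40%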;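 further: plate controls were DMSO neutral control wells for no effect and unlabeled competitor peptide control wells for full effect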
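System: purified tagged CAL PDZ domain construct (CerCALP). Schedule: 1 h incubation at room temperature before polarization reading. Medium: 25 mM sodium phosphate pH 7.4, 150 mM NaCl, TCEP, IgG, Thesit. Read-out: percent inhibition from loss of millipolarization. Measured by: FP readout, S and P plane fluorescence. Probe or stimulus: fluorescent TMR peptide probe.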
An asterisk follows results filed as active; . = no result shown. An excerpt weighted towards active compounds, which were near 1.4% of everything screened.

SMILES | TbMetRS inhib | Dyrk1A ADPGlo | CAL PDZ FP-1 | PvdQ acylase | CDK5 p35 inh | CAL PDZ FP-2
Cc1ccnc(NC(=O)c2cccs2)c1 | -0.2 | -4.5 | -3.2 | -7.8 | 2.2 | -0.4
Cc1c(O)ccc(/C=N/Nc2ncccc2[N+](=O)[O-])c1O | -0.7 | 3.0 | -7.7 | -3.5 | 1.0 | 0.5
Cc1nn(CC(=O)N2CC(=O)Nc3ccccc32)c(C)c1[N+](=O)[O-] | 0.3 | -1.3 | 63.1* | -14.7 | -1.1 | 1.4
Cc1ccc2ccccc2c1C(O)c1ncc(-c2ccccc2Cl)[nH]1 (stereo unspecified) | 0.0 | . | . | . | . | .
Cc1ccc(Nc2nc(NCC3CCCO3)nc(N)c2[N+](=O)[O-])cc1C (stereo unspecified) | -1.0 | 4.4 | 30.5* | -7.7 | . | 0.1
C=CCC(NC(=O)N(C)C)(C(=O)OC)C(C)O (stereo unspecified) | -0.2 | . | . | . | . | .
N=c1c2ccccc2nc2n1CCCCC2 | -0.3 | . | . | . | . | .
CCCC(=O)n1nc(-c2ccc(C)cc2)nc1NCc1ccco1 | -0.6 | 2.0 | 80.6* | -8.8 | -0.5 | 1.9
CC(C)CC(=O)Nc1cccc(-c2nc3ccccc3[nH]2)c1 | 0.6 | -2.1 | -0.7 | -11.3 | 1.3 | -4.5
COC(=O)c1ccc(CNC(=O)c2c3c(nc4ccccc24)CCN(Cc2ccccc2)C3)cc1 | -0.1 | -4.5 | -2.8 | -9.0 | 1.2 | 0.2
Cc1cc(Br)ccc1NC(=O)CN1CCN(c2ccccn2)CC1 | -0.1 | 3.5 | 74.7* | -9.8 | -0.7 | .
CC(=O)Nc1ccccc1NC(=O)C/C(C)=N/NC(=O)c1ccc([N+](=O)[O-])c(Cl)c1 | 0.3 | 0.7 | 30.1* | -7.1 | 0.6 | -0.6
Cc1cc(=O)[nH]c(N/N=C/c2sccc2C)n1 | 0.0 | 0.6 | -2.3 | -9.4 | -1.6 | -0.4
COc1ccc(CCN2CC(C(=O)NCC3(O)CCCCC3)CCC2=O)cc1 (stereo unspecified) | -0.2 | 19.8 | -3.2 | -0.6 | 1.2 | -1.5
CCN(C(=O)CN1C(=O)NC2(CCCC2)C1=O)c1nc2c(C)cccc2s1 | 0.0 | . | . | . | . | .
CC1(C)CC2(CCCN(CC(O)(c3ccccc3)c3ccccc3)C2)CCO1 (stereo unspecified) | 0.0 | -2.4 | 86.3* | -11.1 | -3.3 | -0.4
c1cncc(-c2nnc(-c3ccco3)o2)c1 | -0.5 | -0.7 | -3.1 | -5.7 | -1.4 | -2.3
C=CCNC(=S)NNC(=O)c1cccc(Br)c1 | 0.1 | 0.8 | -5.9 | -7.2 | 0.8 | -0.9
Cn1c(C(=O)N2CCN(c3ccccc3)CC2)cc2cc(Cl)ccc21 | -0.4 | -2.2 | 74.1* | -16.3 | 0.4 | -0.7
Cc1sc2ncnc(Sc3ccccc3C(=O)O)c2c1C | 0.3 | . | 2.0 | -4.2 | 1.0 | -0.4
c1ccc(-c2cc(-c3ccc(N4CCOCC4)cc3)nc3ccccc23)cc1 | -0.9 | 2.0 | 37.0* | -9.9 | . | -0.7
Clc1ccc(-c2nnc(-c3ccco3)o2)cc1 | -1.0 | -3.2 | -0.1 | 58.2* | 0.4 | -4.4
COc1cccc(C(=O)N2CCC[C@@H]2C(=O)N2CCC[C@H]2C(=O)NCc2ccncc2)c1 | 0.0 | . | . | . | . | .
CCOc1ccc(Cl)cc1S(=O)(=O)N1CCC(C(=O)NCc2ccco2)CC1 | 0.0 | 2.9 | 98.4* | -18.3 | 0.0 | -1.1
CC(C)(C)C(=O)O/N=C(\N)Cc1ccc(-c2csnn2)cc1 | -0.5 | . | 61.2* | -18.5 | 0.5 | -0.6
SMILES | TbMetRS inhib | Dyrk1A ADPGlo | CAL PDZ FP-1 | PvdQ acylase | CDK5 p35 inh | CAL PDZ FP-2
COc1ccc(S(=O)(=O)N2CCCCC2)cc1NC(=O)C1CC1 | -0.2 | 3.4 | 31.7* | -15.9 | 0.2 | -1.4
CC(=O)NC1C(OCc2cccc(Br)c2)OC(COC(C)=O)C(OC(C)=O)C1OC(C)=O (stereo unspecified) | -0.4 | -5.2 | . | -4.0 | 0.2 | -0.8
CC(Oc1ccccc1)C(=O)Nc1cccc(-c2nc3ccccc3[nH]2)c1 (stereo unspecified) | 37.8* | 2.8 | . | -15.4 | -0.3 | -5.7
CC1CCCC(C)N1C(=S)NCc1ccco1 (stereo unspecified) | 1.1 | -10.2 | -2.6 | -11.8 | -2.5 | -0.8
CC(C)CNC(=O)CSc1ccc(S(=O)(=O)N2CCN(C)CC2)cn1 | 0.1 | . | 38.8* | -17.1 | -0.8 | -0.5
Cc1ccc(C)c(OCC(O)CN2CCC(Cc3ccccc3)CC2)c1 (stereo unspecified) | -0.5 | 0.3 | 37.1* | -17.9 | 1.9 | -1.9
O=C1OC2(CCCCC2)OC(=O)C1=CNc1nc2ccccc2s1 | -0.5 | 4.6 | 51.9* | -16.1 | -2.8 | 30.2
O=[N+]([O-])c1ccc(NN=Cc2ccccc2O)nc1 | 0.3 | -0.5 | 42.0* | -10.0 | 4.1 | 0.1
CCOCCCNC(=O)CN1C(=O)/C(=C/c2ccccc2C)Sc2ccccc21 | -0.5 | -2.0 | 31.3* | -4.3 | 0.7 | -1.4
CC(=O)Nc1sc2c(c1C(N)=O)CCC2 | 0.2 | 41.6 | 67.8* | -8.8 | 8.4 | .
O=C(Nc1ccc2ccccc2c1)c1cccc2ccccc12 | -0.2 | -0.1 | 69.9* | -13.0 | 0.9 | -0.4
CSCCC(C(=O)Nc1c(C)cccc1C)N1CCN(C/C=C/c2ccccc2)CC1 (stereo unspecified) | -0.1 | . | . | . | . | .
CN(CC1COc2ccccc2O1)C(=O)c1cc(COc2c(F)cccc2F)on1 (stereo unspecified) | -0.4 | -1.8 | 57.0* | -1.4 | 0.9 | -0.6
O=C(c1ccccc1)c1ccc(-n2ccnc2)c([N+](=O)[O-])c1 | 4.1 | 20.6 | . | -7.5 | 0.9 | -1.7
CCCn1ncc(CN2CCC(n3nccc3NC(=O)c3ccccc3OC)CC2)c1C | -0.1 | -4.4 | -2.5 | -10.2 | 0.0 | 0.0
CCN(CCn1cccn1)C(=O)c1cc(COc2ccc(F)c(F)c2)on1 | 0.3 | -4.1 | 56.8* | -14.2 | -5.3 | 0.0
Cc1ccc(CNC(=O)COC(=O)CCCOc2ccc(Cl)cc2Cl)cc1 | -0.1 | -0.4 | -3.8 | -14.6 | -1.7 | -1.6
NC(=O)NC(CC(=O)NNC(=O)c1cccs1)c1ccc(Cl)cc1 (stereo unspecified) | -0.2 | -1.0 | 31.2* | -16.8 | -3.2 | 0.8
C[C@@H]1CN([C@H](C)CO)C(=O)c2cc(NC(=O)Nc3ccc(C(F)(F)F)cc3)ccc2O[C@H]1CN(C)Cc1ccc(Cl)c(Cl)c1 | -1.2 | 2.7 | 36.6* | -11.3 | -2.8 | -0.2
CC1CCN(S(=O)(=O)c2cc(C(=O)N3CCN(c4ccccc4)CC3)ccc2Br)CC1 | -0.2 | . | . | . | . | .
COc1ccc(NC(=O)C2(C)CCN2Cc2cccc(OC)c2F)cc1OC (stereo unspecified) | 0.4 | . | . | . | . | .
CCOC(=O)c1ccc(N2C(=O)C(C)=C(C)C2=O)cc1 | 0.0 | -6.4 | -1.5 | 37.6* | -0.7 | 0.8
CC(C)c1cn(CC[C@@H]2CC[C@@H](NC(=O)C3CCCCC3)[C@@H](CO)O2)nn1 | -0.4 | . | . | . | . | .
